Common to all, as to type: functional, cell-based
Common to all, as to settings: HCT-116, 48 h

The subject of assay [1] is HCT-116. Briefly: Cytotoxicity against P21 deficient human HCT116 cells after 48 hrs by MTS assay. An outline of the steps: (§1)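 HCT116 colon tumour lines (wild type and isogenic p53- or p21-deficient, p21 disrupted by homologous recombination) grown in McCoy's 5A with 10% FBS, penicillin/streptomycin, L-glutamine and sodium pyruvate at 37 °C, 5% CO2. Seeded per well at 3000 (p53+, p53-), 4000 (p21+) or 6000 (p21-) cells. After 24 h, medium was replaced. Cells were exposed to varying concentrations for 48 h, and MTS bioreduction was read at 490 nm.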
(Tetrazolium assays rely on reduction of a dye to a coloured formazan, in cell work by metabolically active cells.)

Assay [2] relates to HCT-116. Briefly: Cytotoxicity against P21+ wild type human HCT116 cells after 48 hrs by MTS assay. Put shortly:
as §1

For assay [3], the system named is HCT-116. Nature of the assay: Cytotoxicity against P53+ wild type human HCT116 cells after 48 hrs by MTS assay. Put shortly:
as §1

For assay [4], the system named is HCT-116. Nature of the assay: Cytotoxicity against P53 deficient human HCT116 cells after 48 hrs by MTS assay. Put shortly: as §1

The structures appear in SMILES notation. Bounds are passed on as bounds.

With `CC(=O)O[C@H]1CC[C@@]2(C)[C@@H](CC[C@]3(C)/C(=C(C)/C=C/C=C(\C)c4ccc(C)c(=O)o4)C(=O)C[C@@H]23)C1(C)C` [STELLETTIN D], the IC50 (commonly the concentration that gives 50% inhibition) in the assay on HCT-116 [1] was determined as 0.31 µM; in the assay with HCT-116 [2], 0.43 µM.
Turning to `CC(/C=C/C=C(\C)c1ccc(C)c(=O)o1)=C1/C(=O)C[C@H]2[C@@]3(C)CCC(=O)C(C)(C)[C@@H]3CC[C@]12C` [STELLETTIN B], the IC50 in the assay with HCT-116 [3] was found to be 7.25 µM; in the assay with HCT-116 [4], 8.23 µM; in the assay with HCT-116 [1] it was 0.043 µM; with HCT-116 [2] it was 0.65 µM.
In the case of `CC(=O)O[C@H]1CC[C@@]2(C)[C@@H](CC[C@]3(C)\C(=C(C)/C=C/C=C(C)/C=C/C=C(\C)C(=O)O)C(=O)C[C@@H]23)C1(C)C`, the IC50 with HCT-116 [1] is 3.98 µM; with HCT-116 [2], greater than 4.92 µM.
The corresponding values for `CC(/C=C/C=C(\C)C(=O)O)=C\C=C\C(C)=C1\C(=O)C[C@H]2[C@@]3(C)CCC(=O)C(C)(C)[C@@H]3CC[C@]12C` [RHABDASTRELLIC ACID A] are 3.49 µM and greater than 5.39 µM.
In the case of `CC(/C=C/C=C(C)/C=C/C=C(\C)C(=O)O)=C1/C(=O)C[C@H]2[C@@]3(C)CCC(=O)C(C)(C)[C@@H]3CC[C@]12C` [STELLETIN E], the IC50 with HCT-116 [3] was greater than 5.39 µM; with HCT-116 [4], greater than 5.39 µM; in the assay with HCT-116 [1], 0.039 µM; in the assay on HCT-116 [2] it was 4.57 µM.
In the case of `C\C(=C/C=C/C(C)=C1/C(=O)C[C@H]2[C@@]3(C)CCC(=O)C(C)(C)[C@@H]3CC[C@]12C)c1ccc(C)c(=O)o1` [STELLETIN A], the IC50 in the assay with HCT-116 [1] was 0.26 µM; with HCT-116 [2], 4.46 µM.
`CC(=O)O[C@H]1CC[C@@]2(C)[C@@H](CC[C@]3(C)/C(=C(C)/C=C/C=C(C)/C=C/C=C(\C)C(=O)O)C(=O)C[C@@H]23)C1(C)C`: the results for the IC50 with HCT-116 [1] and with HCT-116 [2] were 3.86 µM and greater than 4.92 µM, respectively.
Regarding `CC(=O)O[C@H]1CC[C@@]2(C)[C@@H](CC[C@]3(C)\C(=C(C)/C=C/C=C(\C)c4ccc(C)c(=O)o4)C(=O)C[C@@H]23)C1(C)C` [STELLETTIN C], the IC50 in the assay with HCT-116 [1] came to 0.3 µM; in the assay on HCT-116 [2], 2.45 µM.
